Source: PMC4339026 (Biopolymers, 2014)
“Also recorded” adds a separate entry of the source. Like-named read-outs stand apart in the source and are kept apart here. Blank lines part the entries; values can stand above or below the molecule they belong to.

What was measured:
meprin α [1] = target: T1, meprin α (Homo sapiens, UniProt Q16819); assay: Meprin α LOPAC pilot screen; type: biochemical; details: 18 μM, hit cutoff 25% inhibition
T1 sequence (Q16819 66-653 limits assumed): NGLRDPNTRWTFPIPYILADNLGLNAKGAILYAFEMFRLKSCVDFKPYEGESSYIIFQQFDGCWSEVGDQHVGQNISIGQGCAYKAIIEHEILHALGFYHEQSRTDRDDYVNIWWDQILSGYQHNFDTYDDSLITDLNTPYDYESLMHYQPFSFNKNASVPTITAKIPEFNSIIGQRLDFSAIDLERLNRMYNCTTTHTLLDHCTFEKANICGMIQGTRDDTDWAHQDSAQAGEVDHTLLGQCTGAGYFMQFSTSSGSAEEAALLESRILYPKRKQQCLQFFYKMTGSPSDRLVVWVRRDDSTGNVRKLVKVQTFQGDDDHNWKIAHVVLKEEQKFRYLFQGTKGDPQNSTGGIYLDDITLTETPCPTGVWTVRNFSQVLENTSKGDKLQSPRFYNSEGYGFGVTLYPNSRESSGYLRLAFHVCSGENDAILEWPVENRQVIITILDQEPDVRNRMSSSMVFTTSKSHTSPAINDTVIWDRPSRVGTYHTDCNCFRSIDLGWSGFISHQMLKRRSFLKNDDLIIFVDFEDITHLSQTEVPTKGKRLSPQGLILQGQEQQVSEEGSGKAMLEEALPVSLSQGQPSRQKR
How it was run: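 Single-point FRET screen of 1,280 library compounds at 18 μM nominal final concentration, on four plates. Trypsin-activated recombinant human meprin α (2x solution 2.6 nM, Hepes/Brij-35 pH 7.5) was pre-incubated 30 min at RT with test compound added by pin tool. 2x (MCA)-YVADAPK-(K-ε-DNP) at 20 μM was then added for 1 h at RT. Read at ex 324/em 393 nm.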

meprin β [2] = target: T2, meprin β (Homo sapiens, UniProt Q16820); assay: Meprin β LOPAC pilot screen; type: biochemical; details: 18 μM; for meprin β LOPAC pilot screen outcome: hit cutoff 25% inhibition
T2 sequence (Q16820 62-614 limits assumed): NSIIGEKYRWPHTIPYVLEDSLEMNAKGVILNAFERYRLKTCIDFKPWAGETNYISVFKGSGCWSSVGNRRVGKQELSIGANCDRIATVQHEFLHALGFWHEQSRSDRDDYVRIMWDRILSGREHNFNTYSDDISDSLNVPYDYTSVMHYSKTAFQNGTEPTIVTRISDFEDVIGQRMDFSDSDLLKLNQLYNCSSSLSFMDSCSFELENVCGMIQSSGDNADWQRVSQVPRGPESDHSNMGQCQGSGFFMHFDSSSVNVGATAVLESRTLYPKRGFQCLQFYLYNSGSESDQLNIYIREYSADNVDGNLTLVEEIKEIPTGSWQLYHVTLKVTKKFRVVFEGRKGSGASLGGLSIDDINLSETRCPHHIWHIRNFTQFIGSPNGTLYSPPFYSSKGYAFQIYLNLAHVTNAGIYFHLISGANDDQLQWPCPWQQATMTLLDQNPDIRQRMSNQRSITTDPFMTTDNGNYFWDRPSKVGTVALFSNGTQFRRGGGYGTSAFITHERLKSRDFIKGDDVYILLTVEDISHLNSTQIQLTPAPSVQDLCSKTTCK

MMP-8 = MMP-8 (Homo sapiens, UniProt P22894); assay: Selectivity testing against zinc metalloproteases: MMP-8; type: biochemical; details: read-out: IC50 MMP-8; n = 3 Mean ± SD
Chain of MMP-8 (P22894 101-467, species assumed): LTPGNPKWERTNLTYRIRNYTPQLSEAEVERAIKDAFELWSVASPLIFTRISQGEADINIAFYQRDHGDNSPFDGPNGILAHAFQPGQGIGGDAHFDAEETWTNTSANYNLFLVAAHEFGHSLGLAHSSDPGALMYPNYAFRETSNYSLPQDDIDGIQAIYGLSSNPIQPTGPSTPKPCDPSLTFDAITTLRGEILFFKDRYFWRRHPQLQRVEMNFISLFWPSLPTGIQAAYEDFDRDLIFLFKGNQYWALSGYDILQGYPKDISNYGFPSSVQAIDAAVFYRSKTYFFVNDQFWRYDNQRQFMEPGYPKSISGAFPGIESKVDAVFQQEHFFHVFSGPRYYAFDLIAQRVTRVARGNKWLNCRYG

MMP-14 = MMP-14 (Homo sapiens, UniProt P50281); assay: Selectivity testing against zinc metalloproteases: MMP-14; type: biochemical; details: read-out: IC50 MMP-14; n = 3 Mean ± SD
ADAM17 = ADAM17 (Homo sapiens, UniProt P78536); assay: Selectivity testing against zinc metalloproteases: ADAM17; type: biochemical; details: read-out: IC50 ADAM17; n = 3 Mean ± SD
Chain of ADAM17 (P78536 215-824, species assumed): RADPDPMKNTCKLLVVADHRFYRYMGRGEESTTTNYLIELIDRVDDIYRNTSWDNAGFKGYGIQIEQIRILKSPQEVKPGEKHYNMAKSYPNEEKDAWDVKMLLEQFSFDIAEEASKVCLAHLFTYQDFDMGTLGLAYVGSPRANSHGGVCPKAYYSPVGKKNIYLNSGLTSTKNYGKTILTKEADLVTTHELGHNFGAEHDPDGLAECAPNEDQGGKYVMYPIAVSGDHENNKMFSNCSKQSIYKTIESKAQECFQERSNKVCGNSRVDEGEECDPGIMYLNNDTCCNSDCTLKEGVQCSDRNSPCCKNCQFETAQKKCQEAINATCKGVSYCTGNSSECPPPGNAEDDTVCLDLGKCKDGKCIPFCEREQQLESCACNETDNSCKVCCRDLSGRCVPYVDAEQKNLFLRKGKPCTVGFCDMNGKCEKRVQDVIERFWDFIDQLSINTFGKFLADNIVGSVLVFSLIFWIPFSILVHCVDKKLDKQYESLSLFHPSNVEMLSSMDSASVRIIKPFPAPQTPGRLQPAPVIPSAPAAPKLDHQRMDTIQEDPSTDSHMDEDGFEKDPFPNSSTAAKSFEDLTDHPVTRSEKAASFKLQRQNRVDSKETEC

meprin β [3] = target: T2, meprin β; assay: Meprin β inhibition kinetics / enzyme kinetics; type: biochemical
How it was run: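 Trypsin-activated meprin β at 1 nM was run with (MCA)-EDEDED-(K-ε-DNP) 0.5–25 μM plus varying inhibitor concentrations in 50 mM Hepes, 0.01% Brij-35, pH 7.5, at 25 °C. Fluorescence was read at ex 324/em 393 nm. Rates came from the linear portion of the progress curves. Ki and Ki′ came from nonlinear regression with a mixed-inhibition model. Mechanism came from the alpha parameter and was checked with Lineweaver-Burk plots.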

MMP-13 = MMP-13 (Homo sapiens, UniProt P45452); assay: Selectivity testing against zinc metalloproteases: MMP-13; type: biochemical; details: read-out: IC50 MMP-13; n = 3 Mean ± SD
ADAM10 = target: T3, ADAM10 (Homo sapiens, UniProt O14672); assay: Selectivity testing against zinc metalloproteases: ADAM10; type: biochemical; details: read-out: IC50 ADAM10; n = 3 Mean ± SD
T3 sequence (O14672 214-748): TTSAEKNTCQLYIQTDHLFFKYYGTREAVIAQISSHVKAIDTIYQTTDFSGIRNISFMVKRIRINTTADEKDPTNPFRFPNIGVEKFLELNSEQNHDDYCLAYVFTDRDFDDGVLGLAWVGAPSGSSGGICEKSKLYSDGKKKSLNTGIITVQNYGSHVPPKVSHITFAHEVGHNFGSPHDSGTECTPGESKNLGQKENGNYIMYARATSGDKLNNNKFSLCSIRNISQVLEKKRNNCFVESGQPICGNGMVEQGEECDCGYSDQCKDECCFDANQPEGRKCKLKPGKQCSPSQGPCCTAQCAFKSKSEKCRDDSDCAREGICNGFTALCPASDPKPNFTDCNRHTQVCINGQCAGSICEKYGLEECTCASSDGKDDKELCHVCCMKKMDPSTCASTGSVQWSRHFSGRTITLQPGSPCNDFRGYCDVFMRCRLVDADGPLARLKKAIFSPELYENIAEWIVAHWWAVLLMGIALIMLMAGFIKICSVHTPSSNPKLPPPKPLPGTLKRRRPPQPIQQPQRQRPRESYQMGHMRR

meprin β [4] = target: T2, meprin β; assay: Meprin β HTS FRET assay, dose response; type: biochemical
How it was run: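 Trypsin-activated meprin β (trypsin removed on immobilized ovomucoid) in 50 mM Hepes, 0.01% Brij-35, pH 7.5, added as 2x (0.15 nM) solution. Pin-transferred inhibitor was preincubated 30 min at RT. 2x (20 μM) (MCA)-EDEDED-(K-ε-DNP) was then added, run 1 h at RT, and read at ex 324/em 393 nm. A 3-fold dilution series was run in quadruplicate, and % inhibition was fitted with a 4-parameter equation. DMSO final was 0.1% or 1.0%.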

meprin α [5] = target: T1, meprin α; assay: Meprin α HTS FRET assay, dose response; type: biochemical
How it was run: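 Recombinant human Strep-tagged meprin α was expressed in baculovirus-infected BTI-TN-5B1-4 cells, trypsin-activated, then freed of trypsin. It was used as a 2x solution at 2.6 nM in 50 mM Hepes, 0.01% Brij-35, pH 7.5. Test compound was pre-incubated 30 min at RT, then 2x (MCA)-YVADAPK-(K-ε-DNP) at 20 μM was added for 1 h at RT. Read at ex 324/em 393 nm. 3-fold dilutions in quadruplicate; 4-parameter fit; 0.1% or 1.0% DMSO.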

MMP-9 = MMP-9 (Homo sapiens, UniProt P14780); assay: Selectivity testing against zinc metalloproteases: MMP-9; type: biochemical; details: read-out: IC50 MMP-9; n = 3 Mean ± SD
Chain of MMP-9 (P14780 94-707, species assumed): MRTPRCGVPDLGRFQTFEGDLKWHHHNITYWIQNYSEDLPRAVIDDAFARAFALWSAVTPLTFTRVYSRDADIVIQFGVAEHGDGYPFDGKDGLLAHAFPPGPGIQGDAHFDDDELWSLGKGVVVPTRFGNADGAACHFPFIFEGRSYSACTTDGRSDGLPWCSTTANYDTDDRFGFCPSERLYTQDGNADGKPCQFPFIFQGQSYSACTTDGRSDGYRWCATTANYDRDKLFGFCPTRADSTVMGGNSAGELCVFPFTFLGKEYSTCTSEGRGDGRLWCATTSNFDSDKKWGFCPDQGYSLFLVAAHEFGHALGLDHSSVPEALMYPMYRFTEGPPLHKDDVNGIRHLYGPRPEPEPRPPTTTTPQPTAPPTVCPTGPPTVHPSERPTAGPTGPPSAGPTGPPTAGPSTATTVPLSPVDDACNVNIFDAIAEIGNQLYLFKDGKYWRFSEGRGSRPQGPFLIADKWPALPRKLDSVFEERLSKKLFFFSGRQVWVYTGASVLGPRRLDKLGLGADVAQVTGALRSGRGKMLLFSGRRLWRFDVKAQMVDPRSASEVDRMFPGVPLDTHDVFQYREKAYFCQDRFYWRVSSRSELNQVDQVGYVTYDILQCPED

MMP-2 = target: T4, MMP-2 (Homo sapiens, UniProt P08253); assay: Selectivity testing against zinc metalloproteases: MMP-2; type: biochemical; details: read-out: IC50 MMP-2; n = 3 Mean ± SD
T4 sequence (P08253 110-660): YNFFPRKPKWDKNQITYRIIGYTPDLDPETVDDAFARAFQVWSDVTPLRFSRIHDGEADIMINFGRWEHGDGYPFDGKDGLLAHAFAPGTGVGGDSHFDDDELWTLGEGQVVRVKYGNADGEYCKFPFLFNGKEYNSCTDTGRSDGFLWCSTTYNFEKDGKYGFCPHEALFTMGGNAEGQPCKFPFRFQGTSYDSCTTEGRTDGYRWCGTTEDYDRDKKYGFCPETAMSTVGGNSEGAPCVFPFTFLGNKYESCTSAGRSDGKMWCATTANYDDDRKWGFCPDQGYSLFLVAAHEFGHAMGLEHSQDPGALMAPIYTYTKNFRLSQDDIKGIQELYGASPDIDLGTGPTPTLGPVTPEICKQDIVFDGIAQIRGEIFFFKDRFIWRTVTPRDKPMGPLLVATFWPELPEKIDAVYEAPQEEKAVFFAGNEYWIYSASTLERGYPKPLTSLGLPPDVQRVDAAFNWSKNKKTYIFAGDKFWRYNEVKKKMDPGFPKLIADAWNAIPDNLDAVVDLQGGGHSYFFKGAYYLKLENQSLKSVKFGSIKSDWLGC

meprin β [6] = details: read-out: Ki meprin β; cited from earlier work
meprin α [7] = details: cited from earlier work

SMILES: N.N.O=C([O-])C1(C(=O)[O-])CCC1.[Pt+2] [Carboplatin, carboplatin]
% inhibition meprin β in pilot screen (meprin β [2]): negative inhibition values
meprin β LOPAC pilot screen outcome (meprin β [2]): selective hits

SMILES: c1ccc(-c2ccccn2)nc1 [2,2′-bipyridyl]
meprin β LOPAC pilot screen outcome (meprin β [2]): inactive
meprin α LOPAC pilot screen outcome (meprin α [1]): inactive

SMILES: CC(=O)c1ccc(S(=O)(=O)NC(=O)NC2CCCCC2)cc1 [Acetohexamide]
meprin α LOPAC pilot screen outcome (meprin α [1]): selective hits

SMILES: CNC(=O)[C@H](Cc1ccccc1)NC(=O)[C@H](CC(C)C)[C@H](CSc1cccs1)C(=O)NO [batimastat]
Ki (meprin β [6]): 18 ± 2.2 µM

SMILES: O.c1cnc2c(c1)ccc1cccnc12 [1,10-phenanthroline monohydrate]
meprin β LOPAC pilot screen outcome (meprin β [2]): inactive
meprin α LOPAC pilot screen outcome (meprin α [1]): inactive

SMILES: CNC(=O)[C@H](Cc1c[nH]c2ccccc12)NC(=O)[C@@H](CC(=O)NO)CC(C)C [galardin]
Ki (meprin β [6]): 8.9 ± 0.71 µM

More lines, main results first:

meprin α LOPAC pilot screen outcome (meprin α [1]): selective hits
SMILES: CCN(CC)CCNC(=O)c1ccc(NC(C)=O)cc1.Cl [N-Acetylprocainamide hydrochloride]

meprin β LOPAC pilot screen outcome (meprin β [2]): selective hits
IC50 (MMP-8): 1 ± 0.1 µM
IC50 (MMP-14): 73 ± 7 µM
IC50 (ADAM17): 91 ± 7.1 µM
Ki lower than IC50, fold (meprin β [3]; meprin β Ki versus HTS IC50): 10 fold
α = Ki/Ki′ (meprin β [3]; mixed-model inhibition, non-linear regression): 36 ± 27
Ki (meprin β [3]; read-out: Ki meprin β, substrate (MCA)-EDEDED-(K-ε-DNP), mixed inhibition model): 0.008 ± 0.0024 µM
IC50 (MMP-13): 69 ± 4.3 µM
IC50 (ADAM10): 19 ± 1.1 µM
potency differential meprin β versus meprin α (meprin β [4]; ratio of IC50 values): ~1000 fold
selectivity ratio meprin β versus MMP-8 (meprin β [4]; ratio of IC50 values): approximately 12 fold
IC50 (meprin β [4]; read-out: IC50 Meprin β, selectivity testing, n = 3 Mean ± SD): 0.08 ± 0.005 µM
IC50 (meprin α [5]; read-out: IC50 Meprin α, selectivity testing, n = 3 Mean ± SD): 67 ± 4.5 µM
IC50 (MMP-9): 40 ± 2.5 µM
IC50 (MMP-2): 31 ± 2 µM
SMILES: Cc1nc(N=Nc2cc(S(=O)(=O)[O-])c3cc([N+](=O)[O-])cc(S(=O)(=O)[O-])c3c2)c(COP(=O)([O-])[O-])c(C=O)c1O.[Na+].[Na+].[Na+].[Na+] [PPNDS, Pyridoxal-5′-phosphate-6-(2′-naphthylazo-6′-nitro-4′,8′-disulfonate) tetrasodium]
mechanism of inhibition of meprin β (meprin β [3]; non-linear regression and Lineweaver-Burke plots): pure competitive inhibition modality; also recorded: pure competitive inhibition mechanism

meprin β LOPAC pilot screen outcome (meprin β [2]): inactive
meprin α LOPAC pilot screen outcome (meprin α [1]): inactive
SMILES: CC(C)C[C@H](NC(=O)[C@H](O)[C@H](N)Cc1ccccc1)C(=O)O.Cl [epibestatin HCl]

meprin β LOPAC pilot screen outcome (meprin β [2]): inactive
meprin α LOPAC pilot screen outcome (meprin α [1]): inactive
SMILES: O=P(O)(O)C(Cl)(Cl)P(=O)(O)O [clodronic acid]

meprin α LOPAC pilot screen outcome (meprin α [1]): selective hits
SMILES: O=C(O)[C@@H]1C[C@H](C(=O)O)N1 [cis-Azetidine-2,4-dicarboxylic acid]

IC50 (meprin β [4]; IC50 meprin β, 0.1% DMSO): 5.2 ± 0.1 µM
IC50 (meprin β [4]; IC50 meprin β, 1.0% DMSO): 4.5 ± 0.1 µM
IC50 (meprin α [5]; IC50 meprin α, 0.1% DMSO): 0.0015 ± 7e-05 µM
IC50 (meprin α [5]; IC50 meprin α, 1.0% DMSO): 0.0025 ± 0.0001 µM
meprin α LOPAC pilot screen outcome (meprin α [1]): meprin α selective
meprin α LOPAC pilot screen outcome (meprin α [1]; listed as Actinonin): selective hits
SMILES: CCCCC[C@H](CC(=O)NO)C(=O)N[C@H](C(=O)N1CCC[C@H]1CO)C(C)C [actinonin]
fold more potent inhibition of meprin α than meprin β (meprin α [7]; ratio of Ki values): 100 fold
Ki (meprin α [7]; read-out: Ki meprin α): 0.02 µM
Ki (meprin β [6]): 2 µM
